Results as given in ChEMBL document CHEMBL1122923, “Structural features of imidazole derivatives that enhance styrene oxide hydrolase activity in rat hepatic microsomes” (J Med Chem, 1985).

Target: T1, Epoxide hydrolase 1 (Rattus norvegicus) (UniProt P07687)
T1 sequence (whole entry): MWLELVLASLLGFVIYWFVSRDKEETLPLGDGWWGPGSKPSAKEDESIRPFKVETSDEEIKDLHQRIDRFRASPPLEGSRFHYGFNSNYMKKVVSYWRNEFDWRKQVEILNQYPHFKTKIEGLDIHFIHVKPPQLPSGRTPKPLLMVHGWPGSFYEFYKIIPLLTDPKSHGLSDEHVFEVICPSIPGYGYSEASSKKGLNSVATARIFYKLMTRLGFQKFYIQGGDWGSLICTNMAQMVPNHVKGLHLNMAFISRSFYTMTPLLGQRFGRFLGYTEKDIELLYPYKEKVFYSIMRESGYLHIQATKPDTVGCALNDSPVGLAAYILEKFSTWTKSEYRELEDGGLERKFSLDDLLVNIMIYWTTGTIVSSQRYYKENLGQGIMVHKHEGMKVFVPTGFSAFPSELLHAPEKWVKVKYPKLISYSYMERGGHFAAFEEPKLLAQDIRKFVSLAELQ
Test: (§1) Enhancement of epoxide hydrolase activity
Conditions: not given
How it was run: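 Microsomes from untreated rats with a concentration series of N-1-substituted imidazoles added from aqueous solution. Styrene oxide hydrolysis in 0.25 M Tris-Cl pH 8.7, 0.03% Tween-80, 10 min, duplicate tubes, no-tissue blanks. E100 is the concentration giving 100% enhancement, read from the linear concentration-effect range using at least three concentrations on each side. Mean ± SD over individual rats.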

Structure (SMILES) | Log 1/E100
c1c[nH]cn1 [IMIDAZOLE] | 2.05
Clc1ccccc1C(c1ccccc1)(c1ccccc1)n1ccnc1 [CLOTRIMAZOLE] | 5.21
CCn1ccnc1 | 2.55

Species on record: Rattus norvegicus
Test: Maximum enhancement of styrene oxide hydrolase activity was reported at compound concentration of 1e-2M
Conditions: not given

Structure (SMILES) | Max enhancement
c1ccc(-n2ccnc2)cc1 | 4.7

Species on record: Rattus norvegicus
Test: Maximum enhancement of styrene oxide hydrolase activity was reported at compound concentration of 1e-3 M
Conditions: not given

Structure (SMILES) | Max enhancement
O=[N+]([O-])c1ccc(-n2ccnc2)cc1 | 1.3
Oc1ccc(-n2ccnc2)cc1 | 3.8
CC(=O)N1CCN(c2ccc(OCC3COC(Cn4ccnc4)(c4ccc(Cl)cc4Cl)O3)cc2)CC1 (centres undefined) | 3.3

Target: T1, Epoxide hydrolase 1 (Rattus norvegicus)
Test: as §1
Conditions: not given
How it was run: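 Microsomes from untreated rats, or rats given PB 80 mg/kg or 3MC 40 mg/kg ip daily for 3 days; 0.1-0.2 mg protein, 0.25 M Tris-Cl pH 8.7, 0.03% Tween-80. Value is the ratio of activity with to without derivative; mean ± SD, 3-4 rats.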

Structure (SMILES) | Log 1/E100
c1ccc(Cn2ccnc2)cc1 [BENZYLIMIDAZOLE] | 3.64
Fc1ccc(-n2ccnc2)cc1 | 3.26
O=[N+]([O-])c1ccc(-n2ccnc2)cc1 | 2.4
Oc1ccc(-n2ccnc2)cc1 | 3.62
Cn1ccnc1 [1-METHYLIMIDAZOLE] | 1.94
Clc1ccc(COC(Cn2ccnc2)c2ccc(Cl)cc2Cl)c(Cl)c1 (centres undefined) [MICONAZOLE] | 4.08
c1ccc(-n2ccnc2)cc1 | 3.48

Test system: not listed separately
Test: Partition coefficient (logP)
Assay type: physicochemical
Conditions: octanol/water

Structure (SMILES) | logP
Clc1ccccc1C(c1ccccc1)(c1ccccc1)n1ccnc1 [CLOTRIMAZOLE] | 6.14

Same assay, conditions: octanol/water; read-out: logP

Structure (SMILES) | logP
c1c[nH]cn1 [IMIDAZOLE] | -0.42
c1ccc(Cn2ccnc2)cc1 [BENZYLIMIDAZOLE] | 2.01
Fc1ccc(-n2ccnc2)cc1 | 1.67
O=[N+]([O-])c1ccc(-n2ccnc2)cc1 | 1.19
CCn1ccnc1 | 0.81
Oc1ccc(-n2ccnc2)cc1 | 0.94
Cn1ccnc1 [1-METHYLIMIDAZOLE] | 0.28
Clc1ccc(COC(Cn2ccnc2)c2ccc(Cl)cc2Cl)c(Cl)c1 (centres undefined) [MICONAZOLE] | 5.84
c1ccc(-n2ccnc2)cc1 | 1.48

Species on record: Rattus norvegicus
Test: Enhancement of styrene hydrolase activity was determined in male wistar rat hepatic microsomes given to phenobarbital treated rats
Conditions: Liver
How it was run: (§2)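 Rats were given phenobarbital 80 mg/kg ip daily for 3 days before washed hepatic microsomes were prepared. Ratio of activity with vs without derivative, from 3-4 rats or individual values.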

Structure (SMILES) | Enhancement
c1ccc(C2NCCN2)cc1 | 1.11
c1ccc(-n2ccnc2)cc1 | 3.15

Species on record: Rattus norvegicus
Test: Maximum enhancement of styrene oxide hydrolase activity was reported at compound concentration of 5e-2M
Conditions: not given

Structure (SMILES) | Max enhancement
CCn1ccnc1 | 4.6
Cn1ccnc1 [1-METHYLIMIDAZOLE] | 3.9

Species on record: Rattus norvegicus
Test: Maximum enhancement of styrene oxide hydrolase activity was reported at compound concentration of 5e-4 M
Conditions: not given
How it was run: (§3)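 Washed liver microsomes from untreated male Wistar rats (200 ± 20 g), stored at -20 °C. Tubes (0.145 mL) held 0.25 M Tris-Cl pH 8.7, 0.03% Tween-80, 0.1-0.2 mg microsomal protein and ¹⁴C-styrene oxide. Imidazoles were added from aqueous solution, in duplicate tubes at each concentration. Incubation was 10 min at 37 °C, stopped with hexanes. Maximum enhancement is the highest activity ratio (with/without additive) observed; mean ± SD over individual rats.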

Structure (SMILES) | Max enhancement
Clc1ccc(COC(Cn2ccnc2)c2ccc(Cl)cc2Cl)c(Cl)c1 (centres undefined) [MICONAZOLE] | 3.1

Target: T1, Epoxide hydrolase 1 (Rattus norvegicus)
Test: Enhanced styrene oxide hydrolase activity pH 8.7
Assay type: functional
Conditions: not given
How it was run: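 Imidazoles were added from aqueous solution, with diluted HCl or solvent in reference tubes, and incubated 10 min at 37 °C. Hexane stopped the reaction; tubes were run in duplicate. E100 (the concentration giving a 100% rise) came from the linear concentration-effect plot; mean ± SD over n rats.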

Structure (SMILES) | E100 [µM]
c1c[nH]cn1 [IMIDAZOLE] | 8800
c1ccc(Cn2ccnc2)cc1 [BENZYLIMIDAZOLE] | 230
Clc1ccccc1C(c1ccccc1)(c1ccccc1)n1ccnc1 [CLOTRIMAZOLE] | 6.2
Fc1ccc(-n2ccnc2)cc1 | 550
O=[N+]([O-])c1ccc(-n2ccnc2)cc1 | 3900
CCn1ccnc1 | 2800
Oc1ccc(-n2ccnc2)cc1 | 240
Cn1ccnc1 [1-METHYLIMIDAZOLE] | 12000
Clc1ccc(COC(Cn2ccnc2)c2ccc(Cl)cc2Cl)c(Cl)c1 (centres undefined) [MICONAZOLE] | 84
CC(=O)N1CCN(c2ccc(OCC3COC(Cn4ccnc4)(c4ccc(Cl)cc4Cl)O3)cc2)CC1 (centres undefined) | 54
c1ccc(-n2ccnc2)cc1 | 330

Species on record: Rattus norvegicus
Test: Maximum enhancement of styrene oxide hydrolase activity was reported at compound concentration of 1e-1M
Conditions: not given

Structure (SMILES) | Max enhancement
c1c[nH]cn1 [IMIDAZOLE] | 5.1

Species on record: Rattus norvegicus
Test: Maximum enhancement of styrene oxide hydrolase activity was reported at compound concentration of 5e-3 M
Conditions: not given

Structure (SMILES) | Max enhancement
c1ccc(Cn2ccnc2)cc1 [BENZYLIMIDAZOLE] | 5.7
Fc1ccc(-n2ccnc2)cc1 | 4.4

Species on record: Rattus norvegicus
Test: Enhancement of styrene hydrolase activity was determined in male wistar rat hepatic microsomes given to phenobarbital treated rats.
Conditions: Liver
How it was run: as §2

Structure (SMILES) | Enhancement
c1ccc(-c2ncc[nH]2)cc1 | 1.99
c1ccc(-c2c[nH]cn2)cc1 | 2.45

Species on record: Rattus norvegicus
Test: Enhancement of styrene hydrolase activity was determined in male wistar rat hepatic microsomes given to 3-methylcholanthrene treated rats
Conditions: Liver
How it was run: (§4)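 Male Wistar rats were pretreated ip with 3-methylcholanthrene 40 mg/kg daily for 3 days; washed liver microsomes were then prepared. Reported as activity ratio ± SD, n = 3-4 or individual.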

Structure (SMILES) | Enhancement
c1ccc(C2NCCN2)cc1 | 1.15
c1ccc(-n2ccnc2)cc1 | 3.75

Species on record: Rattus norvegicus
Test: Enhancement of styrene hydrolase activity was determined in male wistar rat hepatic microsomes given to 3-methylcholanthrene treated rats.
Conditions: Liver
How it was run: as §4

Structure (SMILES) | Enhancement
c1ccc(-c2ncc[nH]2)cc1 | 2.09
c1ccc(-c2c[nH]cn2)cc1 | 2.61

Species on record: Rattus norvegicus
Test: Enhancement of styrene hydrolase activity was determined in male wistar rat hepatic microsomes given to untreated rats.
Conditions: Liver
How it was run: (§5)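 Hepatic microsomes (washed) from untreated male Wistar rats (200 ± 20 g). Incubation: 0.25 M Tris-Cl pH 8.7, 0.03% Tween-80, 0.1-0.2 mg protein, 37 °C, 10 min, stopped with hexanes, duplicate tubes. Enhancement is the activity ratio with/without derivative, mean ± SD of 3-4 rats.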

Structure (SMILES) | Enhancement
c1ccc(-c2ncc[nH]2)cc1 | 2
c1ccc(-c2c[nH]cn2)cc1 | 2.3

Species on record: Rattus norvegicus
Test: Enhancement of styrene hydrolase activity was determined in male wistar rat hepatic microsomes given to untreated rats
Conditions: Liver
How it was run: as §5

Structure (SMILES) | Enhancement
c1ccc(C2NCCN2)cc1 | 1.19
c1ccc(-n2ccnc2)cc1 | 3.34

Species on record: Rattus norvegicus
Test: Maximum enhancement of styrene oxide hydrolase activity was reported at compound concentration of 1e-4M
Conditions: not given
How it was run: as §3

Structure (SMILES) | Max enhancement
Clc1ccccc1C(c1ccccc1)(c1ccccc1)n1ccnc1 [CLOTRIMAZOLE] | 5.4
